Experimental data taken from ChEMBL document CHEMBL3407486, “Additivity or cooperativity: which model can predict the influence of simultaneous incorporation of two or more functionalities in a ligand molecule?” (Eur J Med Chem, 2015).

Biological target: T1, Thermolysin (Bacillus thermoproteolyticus, UniProt P00800)
T1 sequence (P00800 whole entry): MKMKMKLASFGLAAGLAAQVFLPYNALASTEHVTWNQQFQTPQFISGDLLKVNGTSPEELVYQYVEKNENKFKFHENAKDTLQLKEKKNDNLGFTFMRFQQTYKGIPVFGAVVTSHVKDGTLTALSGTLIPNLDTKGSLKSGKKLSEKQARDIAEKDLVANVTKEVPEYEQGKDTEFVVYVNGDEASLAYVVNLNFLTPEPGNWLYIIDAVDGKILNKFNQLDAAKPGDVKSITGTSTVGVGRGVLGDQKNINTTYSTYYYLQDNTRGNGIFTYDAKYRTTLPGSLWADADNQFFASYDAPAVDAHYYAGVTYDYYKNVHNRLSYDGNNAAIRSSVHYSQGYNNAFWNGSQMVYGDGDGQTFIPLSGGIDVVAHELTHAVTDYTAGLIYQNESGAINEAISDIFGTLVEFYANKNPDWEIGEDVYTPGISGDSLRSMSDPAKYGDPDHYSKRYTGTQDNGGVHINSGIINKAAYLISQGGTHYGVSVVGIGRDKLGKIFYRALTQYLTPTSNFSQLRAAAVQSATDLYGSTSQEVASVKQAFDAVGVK
Test: Inhibition of Bacillus thermoproteolyticus TLN using 2-furanacryloyl-Gly-Leu-NH2 substrate by biochemical assay
Procedure, shortened: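 Read photometrically at 345 nm, 25.0 ± 0.2 °C, in 0.05 M Tris with 0.02 M CaCl2, 2.5 M NaBr, 1.25% DMF, pH 7.3. Final enzyme ~8 nM (stock quantified by A280). Inhibitor spanned 0.5Ki–10Ki. IC50 from υ0/υi vs [I] plots (Ki above 30 nM) or Henderson plots (below). Ki via Cheng-Prusoff (Km 3.9 ± 0.6 mM), averaged over at least three determinations.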

SMILES	Ki
CC(C)C[C@H](NP(=O)(O)CNC(=O)OCc1ccccc1)C(=O)NCCc1ccccc1	296 nM
CC(C)C[C@H](NP(=O)(O)CNC(=O)OCc1ccccc1)C(=O)N[C@@H](Cc1ccccc1)C(=O)O	54 nM
CC(C)C[C@H](NP(=O)(O)CNC(=O)OCc1ccccc1)C(=O)NCC(C)(C)C	100 nM
CC(C)C[C@H](NC(=O)[C@H](CC(C)C)NP(=O)(O)CNC(=O)OCc1ccccc1)C(=O)O	10 nM
CCCCCNC(=O)[C@H](CC(C)C)NP(=O)(O)CNC(=O)OCc1ccccc1	59 nM
CCCCNC(=O)[C@H](CC(C)C)NP(=O)(O)CNC(=O)OCc1ccccc1	67 nM
CC[C@H](NP(=O)(O)CNC(=O)OCc1ccccc1)C(=O)NCCC(C)C	1970 nM
CCCNC(=O)[C@H](CC(C)C)NP(=O)(O)CNC(=O)OCc1ccccc1	60 nM
CC(C)C[C@H](NP(=O)(O)CNC(=O)OCc1ccccc1)C(=O)N[C@@H](CC(C)(C)C)C(=O)O	40 nM
CC(C)CCNC(=O)[C@H](CC(C)C)NP(=O)(O)CNC(=O)OCc1ccccc1	69 nM
CCC(C)CNC(=O)[C@H](CC(C)C)NP(=O)(O)CNC(=O)OCc1ccccc1 (some centres undefined)	26 nM
CC(C)C[C@H](NP(=O)(O)CNC(=O)OCc1ccccc1)C(=O)NCCC(C)(C)C	43 nM
CC(C)C[C@H](NP(=O)(O)CNC(=O)OCc1ccccc1)C(=O)NCCc1cccs1	189 nM
CCC[C@H](NP(=O)(O)CNC(=O)OCc1ccccc1)C(=O)NCCC(C)C	219 nM
CC(C)C[C@H](NP(=O)(O)CNC(=O)OCc1ccccc1)C(=O)N[C@H](C(=O)O)C(C)C	5.8 nM
CC(C)CCNC(=O)[C@H](C)NP(=O)(O)CNC(=O)OCc1ccccc1	19500 nM
CC(C)CNC(=O)[C@H](CC(C)C)NP(=O)(O)CNC(=O)OCc1ccccc1	37 nM
C[C@H](NP(=O)(O)CNC(=O)OCc1ccccc1)C(=O)NCCc1ccccc1	45200 nM
CC(C)C[C@H](NP(=O)(O)CNC(=O)OCc1ccccc1)C(=O)N[C@H](C(=O)O)C(C)(C)C	31 nM
CC(C)C[C@H](NP(=O)(O)CNC(=O)OCc1ccccc1)C(=O)N[C@@H](Cc1cccs1)C(=O)O	24 nM

Other lines, results leading:

Ki	SMILES
5920 nM	CC(C)C[C@H](NC(=O)[C@H](C)NP(=O)(O)CNC(=O)OCc1ccccc1)C(=O)O
596 nM	CC[C@H](NP(=O)(O)CNC(=O)OCc1ccccc1)C(=O)N[C@@H](CC(C)C)C(=O)O
189000 nM	C[C@H](NP(=O)(O)CNC(=O)OCc1ccccc1)C(=O)NCC(=O)O
56200 nM	CCNC(=O)[C@H](C)NP(=O)(O)CNC(=O)OCc1ccccc1
5.3 nM	CCCC[C@H](NC(=O)[C@H](CC(C)C)NP(=O)(O)CNC(=O)OCc1ccccc1)C(=O)O
31100 nM	C[C@H](NP(=O)(O)CNC(=O)OCc1ccccc1)C(=O)N[C@@H](Cc1ccccc1)C(=O)O
5.5 nM	CCC[C@H](NC(=O)[C@H](CC(C)C)NP(=O)(O)CNC(=O)OCc1ccccc1)C(=O)O
29 nM	CCC[C@H](NP(=O)(O)CNC(=O)OCc1ccccc1)C(=O)N[C@@H](CC(C)C)C(=O)O
12 nM	CCC(C)[C@H](NC(=O)[C@H](CC(C)C)NP(=O)(O)CNC(=O)OCc1ccccc1)C(=O)O (some centres undefined)
12400 nM	CCCNC(=O)[C@H](C)NP(=O)(O)CNC(=O)OCc1ccccc1
185000 nM	CNC(=O)[C@H](C)NP(=O)(O)CNC(=O)OCc1ccccc1
7200 nM	C[C@H](NC(=O)[C@H](C)NP(=O)(O)CNC(=O)OCc1ccccc1)C(=O)O
1370 nM	CC[C@H](NC(=O)[C@H](C)NP(=O)(O)CNC(=O)OCc1ccccc1)C(=O)O
4.9 nM	CC[C@H](NC(=O)[C@H](CC(C)C)NP(=O)(O)CNC(=O)OCc1ccccc1)C(=O)O
